Experimental data from ChEMBL document CHEMBL1126715, “Synthesis and tissue distribution of (m-[125I]iodobenzyl)trozamicol ([125I]MIBT): potential radioligand for mapping central cholinergic innervation” (J Med Chem, 1993).

What was measured:
Rattus norvegicus [1] = organism: Rattus norvegicus; test: Ratio of regional kinetics between rat brain caudate and cerebellum at 180 minutes; type: ADME, organism-based; conditions: in vivo, 3 h
How it was run: (§1)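 Male Wistar rats (n = 4/group) under ether anesthesia, iv (+)-[125I]MIBT (2 μCi in 100 μL 50% aqueous EtOH); killed at 30, 120, 180 min. Brains partially frozen, dissected into striatum, cerebellum, cortex and remainder; radioactivity counted, % dose/g vs injected-dose dilutions; caudate/cortex and caudate/cerebellum ratios.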

Rattus norvegicus [2] = organism: Rattus norvegicus; test: Regional kinetics in the rat cerebellum at 30 minutes; type: ADME, organism-based; conditions: in vivo, 0.5 h
How it was run: (§2)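 Male Wistar rats (n = 4 per time point) under ether received (+)-radiotracer iv (2 μCi in 100 μL 50% aqueous EtOH). They were killed at 30, 120 or 180 min. Brains were partially frozen and dissected into striatum, cerebellum, cortex and remainder. Regions were γ-counted against injected-dose dilutions and expressed as % injected dose/g tissue.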

Rattus norvegicus [3] = organism: Rattus norvegicus; test: Effect of haloperidol on the regional distribution of compound in the rat cerebellum (n=4) [0.22 (0.18-0.24)]; type: ADME, organism-based; conditions: in vivo
Rattus norvegicus [4] = organism: Rattus norvegicus; test: Tissue distribution in rat blood after 5 minutes (n=3); type: ADME, organism-based; conditions: in vivo
How it was run: (§3)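 Male Wistar rats (200-350 g) under ether anesthesia; radiotracer (3-5 μCi in 0.1 mL 50% aqueous ethanol) given iv. At 5, 30, 60 and 180 min, blood was drawn by cardiac puncture and animals were killed by cardiectomy. Organs were weighed and γ-counted against a 1:100 dilution of the injected dose. Results are given as % injected dose/g tissue; ratios are taken between tissue levels.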

[5] = Ratio of tissue distribution between rat heart and blood after 120 min; type: ADME, organism-based
Rattus norvegicus [6] = organism: Rattus norvegicus; test: Tissue distribution in rat thyroid after 5 minutes (n=3); type: ADME, organism-based, Thyroid gland; conditions: in vivo
How it was run: (§4)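 Male Wistar rats (200-350 g) under ether, iv [125I]tracer (3-5 μCi in 0.1 mL 50% aqueous EtOH). At 5, 30, 60 or 180 min, blood taken by cardiac puncture and the rat killed by cardiectomy. Organs weighed and γ-counted against 1:100 dilutions of the injected dose; results in % injected dose/g, with range.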

Rattus norvegicus [7] = organism: Rattus norvegicus; test: Ratio of regional kinetics between rat brain caudate and cortex at 30 minutes; type: ADME, organism-based; conditions: in vivo, 0.5 h; how it was run: as §1
Rattus norvegicus [8] = organism: Rattus norvegicus; test: Regional kinetics in the remainder of rat brain at 180 minutes; type: ADME, organism-based; conditions: in vivo, 3 h; how it was run: as §2
Rattus norvegicus [9] = organism: Rattus norvegicus; test: Tissue distribution in rat liver after 5 minutes (n=3); type: ADME, organism-based; conditions: in vivo; how it was run: as §4
Rattus norvegicus [10] = organism: Rattus norvegicus; test: Ratio of regional kinetics between rat brain caudate and cerebellum at 120 minutes; type: ADME, organism-based; conditions: in vivo, 2 h; how it was run: as §1
Rattus norvegicus [11] = organism: Rattus norvegicus; test: Tissue distribution in rat gonads after 180 minutes (n=3); type: ADME, organism-based, Gonad; conditions: in vivo, 3 h; how it was run: as §3
Rattus norvegicus [12] = organism: Rattus norvegicus; test: Tissue distribution in rat spleen after 5 minutes (n=3); type: ADME, organism-based; conditions: in vivo; how it was run: as §4
Rattus norvegicus [13] = organism: Rattus norvegicus; test: Tissue distribution in rat liver after 180 minutes (n=3); type: ADME, organism-based; conditions: in vivo, 3 h; how it was run: as §4
Rattus norvegicus [14] = organism: Rattus norvegicus; test: Tissue distribution in rat muscle after 5 minutes (n=3); type: ADME, organism-based; conditions: in vivo; how it was run: as §3
Rattus norvegicus [15] = organism: Rattus norvegicus; test: Tissue distribution in rat lung after 60 minutes (n=3); type: ADME, organism-based; conditions: in vivo, 1 h; how it was run: as §3
Rattus norvegicus [16] = organism: Rattus norvegicus; test: Tissue distribution in rat spleen after 60 minutes (n=3); type: ADME, organism-based; conditions: in vivo, 1 h; how it was run: as §3
Rattus norvegicus [17] = organism: Rattus norvegicus; test: Regional kinetics in the rat brain cortex at 180 minutes; type: ADME, organism-based; conditions: in vivo, 3 h
How it was run: (§5)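 Male Wistar rats under ether anaesthesia, iv (+)-[125I]tracer (2 μCi in 100 μL 50% aqueous EtOH); killed at 30, 120 or 180 min. Brains partially frozen and dissected into striatum, cerebellum, cortex and remainder, then counted for radioactivity. Results are % injected dose/g, calculated against counted dilutions of the injected dose.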

Rattus norvegicus [18] = organism: Rattus norvegicus; test: Regional kinetics in the rat cerebellum at 120 minutes; type: ADME, organism-based; conditions: in vivo, 2 h; how it was run: as §5
Rattus norvegicus [19] = organism: Rattus norvegicus; test: Ratio of tissue distribution between rat brain and blood after 30 min; type: ADME, organism-based; conditions: 0.5 h
How it was run: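 Male Wistar rats (200-350 g) under ether anesthesia, iv radiotracer (3-5 μCi in 0.1 mL 50% aqueous ethanol). At 5, 30, 60, 180 min blood taken by cardiac puncture, animal killed by cardiectomy; organs weighed, γ-counted against 1:100 injected-dose dilution; % injected dose/g tissue; brain/blood ratio.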

Rattus norvegicus [20] = organism: Rattus norvegicus; test: Ratio of regional kinetics between rat brain caudate and cortex at 120 minutes; type: ADME, organism-based; conditions: in vivo, 2 h; how it was run: as §1
Rattus norvegicus [21] = organism: Rattus norvegicus; test: Effect of vesamicol on the accumulation in rat spleen [0.97 (0.89-1.04)]; type: ADME, organism-based; conditions: in vivo
How it was run: (§6)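 Male Wistar rats (n = 4/group) given iv vehicle (100 μL 50% aqueous EtOH) or dl-vesamicol (1.01 μmol/kg); 15 min later iv radiotracer (2.0 μCi in 100 μL 50% aqueous EtOH); killed 30 min post-tracer. Blood by cardiac puncture, organs weighed and γ-counted vs 1:100 injected-dose dilution; % dose/g tissue (range); tissue/blood ratios.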

Rattus norvegicus [22] = organism: Rattus norvegicus; test: Ratio of tissue distribution between rat heart and blood after 30 min; type: ADME, organism-based; conditions: other tissue, 0.5 h; how it was run: as §3
Rattus norvegicus [23] = organism: Rattus norvegicus; test: Effect of 4-aminobenzovesamicol on the regional distribution of compound in the rat brain caudate-putamen (n=4) [0.40 (0.35-0.47)]; type: ADME, organism-based; conditions: in vivo
Rattus norvegicus [24] = organism: Rattus norvegicus; test: Tissue distribution in rat brain after 60 minutes (n=3); type: ADME, organism-based; conditions: in vivo, 1 h; how it was run: as §3
Rattus norvegicus [25] = organism: Rattus norvegicus; test: Regional kinetics in the remainder of rat brain at 30 minutes; type: ADME, organism-based; conditions: in vivo, 0.5 h; how it was run: as §2
Rattus norvegicus [26] = organism: Rattus norvegicus; test: Effect of haloperidol on the regional distribution of compound in the rat brain caudate-putamen (n=4) [0.75 (0.60-0.85)]; type: ADME, organism-based; conditions: in vivo
Rattus norvegicus [27] = organism: Rattus norvegicus; test: Effect of vesamicol on the accumulation in rat lung [1.56 (1.28-1.90)]; type: ADME, organism-based; conditions: in vivo; how it was run: as §6
Rattus norvegicus [28] = organism: Rattus norvegicus; test: Regional kinetics in the rat brain cortex at 30 minutes; type: ADME, organism-based; conditions: in vivo, 0.5 h; how it was run: as §5
Rattus norvegicus [29] = organism: Rattus norvegicus; test: Tissue distribution in rat kidney after 30 minutes (n=3); type: ADME, organism-based; conditions: in vivo, 0.5 h; how it was run: as §3
Rattus norvegicus [30] = organism: Rattus norvegicus; test: Ratio of effect 4-aminobenzovesamicol on regional distribution between rat brain caudate and cerebellum; type: ADME, organism-based; conditions: in vivo
Rattus norvegicus [31] = organism: Rattus norvegicus; test: Ratio of effect 4-aminobenzovesamicol on regional distribution between rat brain caudate and cortex; type: ADME, organism-based; conditions: in vivo
Rattus norvegicus [32] = organism: Rattus norvegicus; test: Tissue distribution in rat kidney after 180 minutes (n=3); type: ADME, organism-based; conditions: in vivo, 3 h; how it was run: as §3
Rattus norvegicus [33] = organism: Rattus norvegicus; test: Effect of 4-aminobenzovesamicol on the regional distribution of compound in the rat brain cortex (n=4) [0.23 (0.19-0.25)]; type: ADME, organism-based; conditions: in vivo
Rattus norvegicus [34] = organism: Rattus norvegicus; test: Tissue distribution in rat kidney after 60 minutes (n=3); type: ADME, organism-based; conditions: in vivo, 1 h; how it was run: as §3
Rattus norvegicus [35] = organism: Rattus norvegicus; test: Regional kinetics in the rat brain cortex at 120 minutes; type: ADME, organism-based; conditions: in vivo, 2 h; how it was run: as §2
Rattus norvegicus [36] = organism: Rattus norvegicus; test: Tissue distribution in rat blood after 180 minutes (n=3); type: ADME, organism-based; conditions: in vivo, 3 h; how it was run: as §3
Rattus norvegicus [37] = organism: Rattus norvegicus; test: Regional kinetics in the rat brain caudate-putamen at 180 minutes; type: ADME, organism-based; conditions: in vivo, 3 h; how it was run: as §2
Rattus norvegicus [38] = organism: Rattus norvegicus; test: Tissue distribution in rat thyroid after 30 minutes (n=3); type: ADME, organism-based, Thyroid gland; conditions: in vivo, 0.5 h; how it was run: as §3
Rattus norvegicus [39] = organism: Rattus norvegicus; test: Tissue distribution in rat gonads after 5 minutes (n=3); type: ADME, organism-based, Gonad; conditions: in vivo; how it was run: as §3
Rattus norvegicus [40] = organism: Rattus norvegicus; test: Regional kinetics in the remainder of rat brain at 120 minutes; type: ADME, organism-based; conditions: in vivo, 2 h; how it was run: as §2
Rattus norvegicus [41] = organism: Rattus norvegicus; test: Tissue distribution in rat thyroid after 180 minutes (n=3); type: ADME, organism-based, Thyroid gland; conditions: in vivo, 3 h; how it was run: as §3
Rattus norvegicus [42] = organism: Rattus norvegicus; test: Tissue distribution in rat blood after 60 minutes (n=3); type: ADME, organism-based; conditions: in vivo, 1 h; how it was run: as §4
Rattus norvegicus [43] = organism: Rattus norvegicus; test: Effect of haloperidol on the regional distribution of compound in the rat brain cortex (n=4) [0.32 (0.29-0.38)]; type: ADME, organism-based, Cerebral cortex; conditions: in vivo
Rattus norvegicus [44] = organism: Rattus norvegicus; test: Tissue distribution in rat thyroid after 60 minutes (n=3); type: ADME, organism-based, Thyroid gland; conditions: in vivo, 1 h; how it was run: as §3
Rattus norvegicus [45] = organism: Rattus norvegicus; test: Regional kinetics in the rat brain caudate-putamen at 120 minutes; type: ADME, organism-based; conditions: in vivo, 2 h; how it was run: as §2
Rattus norvegicus [46] = organism: Rattus norvegicus; test: Tissue distribution in rat muscle after 60 minutes (n=3); type: ADME, organism-based; conditions: in vivo, 1 h; how it was run: as §4
Rattus norvegicus [47] = organism: Rattus norvegicus; test: Tissue distribution in rat liver after 30 minutes (n=3); type: ADME, organism-based; conditions: in vivo, 0.5 h; how it was run: as §3
Rattus norvegicus [48] = organism: Rattus norvegicus; test: Tissue distribution in rat brain after 5 minutes (n=3); type: ADME, organism-based; conditions: in vivo; how it was run: as §3
Rattus norvegicus [49] = organism: Rattus norvegicus; test: Tissue distribution in rat heart after 5 minutes (n=3); type: ADME, organism-based; conditions: in vivo; how it was run: as §3

## O[C@@H]1CCN(Cc2cccc([125I])c2)C[C@H]1N1CCC(c2ccccc2)CC1 (stereo in doubt; (+))
Rattus norvegicus [1]
  Ratio: 2.95
Rattus norvegicus [2]
  Dose/g: 0.53%
Rattus norvegicus [3]
  Dose/g: 0.09%
Rattus norvegicus [4]
  Dose/g: 0.24%
[5]
  Kp at 2 h: 1.6
Rattus norvegicus [6]
  Dose/g: 1.6%
Rattus norvegicus [7]
  Ratio: 0.98
Rattus norvegicus [8]
  Dose/g: 0.25%
Rattus norvegicus [9]
  Dose/g: 1.6%
Rattus norvegicus [10]
  Ratio: 2.43
Rattus norvegicus [11]
  Dose/g: 0.16%
Rattus norvegicus [12]
  Dose/g: 0.76%
Rattus norvegicus [13]
  Dose/g: 1.18%
Rattus norvegicus [14]
  Dose/g: 0.34%
Rattus norvegicus [15]
  Dose/g: 0.82%
Rattus norvegicus [16]
  Dose/g: 0.86%
Rattus norvegicus [17]
  Dose/g: 0.25%
Rattus norvegicus [18]
  Dose/g: 0.28%
Rattus norvegicus [19]
  Ratio: 3.18
Rattus norvegicus [20]
  Ratio: 1.68
Rattus norvegicus [21]
  Dose/g: 0.97%
Rattus norvegicus [22]
  Ratio: 2.33
Rattus norvegicus [23]
  Dose/g: 0.23%
Rattus norvegicus [24]
  Dose/g: 0.27%
Rattus norvegicus [25]
  Dose/g: 0.59%
Rattus norvegicus [26]
  Dose/g: 0.99%
Rattus norvegicus [27]
  Dose/g: 1.59%
Rattus norvegicus [28]
  Dose/g: 0.65%
Rattus norvegicus [29]
  Dose/g: 1.32%
Rattus norvegicus [30]
  Ratio: 2.07
Rattus norvegicus [31]
  Ratio: 1.57
Rattus norvegicus [32]
  Dose/g: 0.5%
Rattus norvegicus [33]
  Dose/g: 0.15%
Rattus norvegicus [34]
  Dose/g: 0.87%
Rattus norvegicus [35]
  Dose/g: 0.4%
Rattus norvegicus [36]
  Dose/g: 0.07%
Rattus norvegicus [37]
  Dose/g: 0.49%
Rattus norvegicus [38]
  Dose/g: 2.33%
Rattus norvegicus [39]
  Dose/g: 0.13%
Rattus norvegicus [40]
  Dose/g: 0.4%
Rattus norvegicus [41]
  Dose/g: 13.13%
Rattus norvegicus [42]
  Dose/g: 0.09%
Rattus norvegicus [43]
  Dose/g: 0.21%
Rattus norvegicus [44]
  Dose/g: 4.59%
Rattus norvegicus [45]
  Dose/g: 0.67%
Rattus norvegicus [46]
  Dose/g: 0.11%
Rattus norvegicus [47]
  Dose/g: 2.18%
Rattus norvegicus [48]
  Dose/g: 0.57%
Rattus norvegicus [49]
  Dose/g: 1.14%
